The record followed here is ChEMBL document CHEMBL1250429, “Studies on the anti-hepatitis C virus activity of newly synthesized tropolone derivatives: identification of NS3 helicase inhibitors that specifically inhibit subgenomic HCV replication” (Bioorg Med Chem, 2010).

Series [1] can be described thus: Inhibition of HCV NS3 helicase. More on the design: species or system Hepacivirus hominis. Summed up: (§1)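 Fluorescence unwinding assay with purified NS3 helicase domains. Genotype 1a was expressed in baculovirus-infected insect cells; genotypes 1b and 3a were cloned from patient blood by RT-PCR, purity 95% by SDS–PAGE. Reactions used 10 nM dsDNA substrate, 20 nM enzyme and 125 nM capture strand. Inhibitor (1–300 μM) was preincubated with enzyme and substrate 15 min at room temperature without ATP. Reactions were started with 1.5 mM ATP and run 60 min at 30 °C, read every 2 min. Activity = initial velocity; inhibition relative to no-inhibitor control. Mean of at least three experiments ± SD.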

The test system of series [2] is Hepatitis C virus. Description: Antiviral activity against HCV Con 1 by subgenomic replicon assay. Format: functional, organism-based, Hepacivirus hominis. Conditions: Con1. In short, it runs like this:
(§2)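 Huh-7 cells carrying a stably replicating subgenomic HCV replicon were grown with compound at 1 μM to 1 mM, final solvent 1%; solvent-only cells served as control. Remaining replication read as luminescence. EC50 = concentration reducing luminescence by 50%; SI = CC50/EC50. Mean of at least three independent experiments ± SD.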

Series [3] is described as follows: Cytotoxicity against human HuH7 cells. The format is cell-based, Huh-7. Summed up:
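Replicon-bearing Huh-7 cells were grown with compound at 1 μM to 1 mM at a constant final 1% solvent. CC50 = concentration inhibiting cell growth by 50%. Mean of at least three independent experiments ± SD.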

The nature of series [4]: Selectivity index, ratio of CC50 for human HuH7 cells to EC50 for. More on the design: species or system Huh-7. In short, it runs like this: as §2
Series [5] deals with Hepatitis C virus. Description: Inhibition of HCV genotype 1B NS3 helicase. More on the design: species or system Hepatitis C virus subtype 1b. In short, it runs like this:
as §1

The nature of series [6]: Inhibition of HCV genotype 1a NS3 helicase. More on the design: species or system Hepatitis C virus subtype 1a. Summed up: as §1
A short description of series [7]: Inhibition of HCV genotype 3a NS3 helicase. More on the design: species or system Hepatitis C virus subtype 3a. Summed up: as §1

The IC50 is the point on the concentration scale where inhibition reaches its midpoint. Lower therefore signals greater potency. The EC50 is the concentration that produces a half-maximal response. A word on the CC50: it is the concentration that lowers cell viability or growth by half. A higher CC50 goes with lower toxicity to the cells.

In the case of `O=c1ccccc(Br)c1O`, in series [1], the IC50 was > 150 µM. Besides, in the series with Hepatitis C virus [2], a half-maximal effect (EC50) was put at 121 µM. Besides, it took 85.2 µM to reach half-maximal cytotoxicity in series [3] (CC50). Also, the “Ratio CC50/EC50” value in series [4] is reported as 0.7.

Consider `O=c1c(Cl)cccc(Cl)c1O`, for which, in series [1], the IC50 was > 150 µM. For the same molecule, the midpoint of the response in the series with Hepatitis C virus [2], the EC50, lay at 334 µM. In addition, the CC50 in series [3] came to 254 µM. Further, the “Ratio CC50/EC50” value in series [4] was 0.8.

As to `[N-]=[N+]=N[C@]1(CO)O[C@@H](n2ccc(N)nc2=O)[C@H](O)[C@@H]1O` [4'-AZIDOCYTIDINE], the EC50 in the series with Hepatitis C virus [2] came to 10.5 µM. The CC50 in series [3] is > 100 µM.

`O=c1c(CN2CCC(N3CCCC3)CC2)cc(CN2CCC(N3CCCC3)CC2)cc(CN2CCC(N3CCCC3)CC2)c1O` showed an IC50 in series [1] of 7 µM. Besides, the EC50 in the series on Hepatitis C virus [2] was > 200 µM. Besides, the cytotoxic concentration (CC50) in series [3] was > 200 µM.

The molecule `NC(=O)c1ncn([C@@H]2O[C@H](CO)[C@@H](O)[C@H]2O)n1` [RIBAVIRIN] showed an EC50 with Hepatitis C virus [2] of 120 µM. The midpoint of cytotoxicity in series [3], the CC50, lay at 178 µM. Further, the “Ratio CC50/EC50” value in series [4] amounted to 1.5.

For the molecule `O=c1c(Br)cccc(Br)c1O`, the IC50 in series [1] was > 150 µM. Also, the EC50 in the series on Hepatitis C virus [2] came out at 89.8 µM. In series [3], the CC50 came to 92.7 µM. Also, in series [4], the “Ratio CC50/EC50” value was 1.

Turning to `O=c1c(CN2CCC(O)CC2)cc(CN2CCC(O)CC2)cc(CN2CCC(O)CC2)c1O`, the IC50 in series [1] was 22.7 µM. The EC50 with Hepatitis C virus [2] was > 250 µM. Further, the CC50 in series [3] is > 250 µM.

As to `O=c1c(CN2CCCC2)cc(CN2CCCC2)cc(CN2CCCC2)c1O`, the IC50 in series [1] was found to be 184 µM. Also, the EC50 in the series on Hepatitis C virus [2] is > 500 µM. The CC50 in series [3] was > 500 µM.

`CN1CCN(Cc2cc(CN3CCN(C)CC3)c(O)c(=O)c(CN3CCN(C)CC3)c2)CC1`: the IC50 in series [1] amounted to 3.4 µM; in the series on Hepatitis C virus [5], 3.5 µM; in series [6] it was 3.4 µM; in series [7], 4.5 µM. For the same molecule, the EC50 with Hepatitis C virus [2] is 46.9 µM. Further, the CC50 in series [3] is > 1000 µM. The “Ratio CC50/EC50” value in series [4] is >21.3.

As for `O=c1c(CN2CCCCC2)cc(CN2CCCCC2)cc(CN2CCCCC2)c1O`, half-maximal inhibition in series [1] (IC50) required 26.5 µM. In the series on Hepatitis C virus [2], this molecule registered a concentration for a half-maximal effect (EC50) of 137 µM. For the same molecule, the CC50 in series [3] was > 500 µM. Also, the “Ratio CC50/EC50” value in series [4] is >3.6.

Consider `CC1CCN(Cc2cc(CN3CCC(C)CC3)c(O)c(=O)c(CN3CCC(C)CC3)c2)CC1`, for which the IC50 in series [1] was found to be 10.5 µM. In the series with Hepatitis C virus [2], this molecule gave an EC50 of 32 µM. The molecule further came in with a CC50 in series [3] of 556 µM. Moreover, the “Ratio CC50/EC50” value in series [4] is 17.4.

As for `O=c1c(Br)cc(CN2CCOCC2)cc(Br)c1O`, the midpoint of inhibition in series [1], the IC50, lay at 17.6 µM. Also, it took 176 µM to reach a half-maximal effect in the series on Hepatitis C virus [2] (EC50). The CC50 in series [3] was determined as 227 µM. Moreover, the “Ratio CC50/EC50” value in series [4] was determined as 1.3.

Turning to `CC1CCCN(Cc2cc(CN3CCCC(C)C3)c(O)c(=O)c(CN3CCCC(C)C3)c2)C1` (centres undefined), in series [1], the IC50 was determined as 17.8 µM. The EC50 in the series with Hepatitis C virus [2] stood at 35.6 µM. Further, in series [3], the CC50 came out at 348 µM. Besides, the “Ratio CC50/EC50” value in series [4] was determined as 9.8.
